Data published in ChEMBL document CHEMBL1629439, “High-throughput identification of antibacterials against methicillin-resistant Staphylococcus aureus (MRSA) and the transglycosylase” (Bioorg Med Chem, 2010).
Converted amounts (≈) assume the structure as drawn.

Assays:
[1] = test system: Mycolicibacterium smegmatis; experiment: Antimicrobial activity against Mycobacterium smegmatis BCRC 11565 after 18 to 24 hrs by alamar blue assay; assay type: functional; details: Mycolicibacterium smegmatis, BCRC 11565; read-out: MIC
Procedure, shortened: (§1)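 Broth microdilution per NCCLS in Mueller-Hinton broth, 8-point twofold dilutions, 384-well format. Exponential-phase cells at 5 × 10^5 cells/ml incubated with compound 18–24 h at 37 °C, then 20% Alamar blue added and fluorescence read. MIC90 taken as the lowest concentration preventing at least 90% bacterial growth.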

Pseudomonas aeruginosa = experiment: Antimicrobial activity against Pseudomonas aeruginosa ATCC 25619 after 18 to 24 hrs by alamar blue assay; assay type: functional; details: Pseudomonas aeruginosa, ATCC 25619; read-out: MIC; procedure, shortened: as §1
Staphylococcus aureus [2] = experiment: Antimicrobial activity against methicillin-resistant Staphylococcus aureus ATCC 33592 after 18 to 24 hrs by alamar blue assay; assay type: functional; details: Staphylococcus aureus, ATCC 33592; read-out: MIC
Procedure, shortened: (§2)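 Broth microdilution per NCCLS standard, Mueller-Hinton broth, 8-point twofold dilutions; exponentially growing cells at 5 10^5 cells/ml with compound, 18–24 h at 37 C; 20% Alamar blue added, fluorescence read; MIC90 taken as lowest concentration preventing at least 90% growth.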

Staphylococcus aureus [3] = experiment: Antimicrobial activity against methicillin-resistant Staphylococcus aureus isolate NTUH4722 after 18 to 24 hrs by alamar blue assay; assay type: functional; procedure, shortened: as §2
Bacillus subtilis = experiment: Antimicrobial activity against Bacillus subtilis ATCC 23857 after 18 to 24 hrs by alamar blue assay; assay type: functional; procedure, shortened: as §1
Staphylococcus aureus [4] = experiment: Antimicrobial activity against Staphylococcus aureus ATCC 29213 after 18 to 24 hrs by alamar blue assay
Escherichia coli = experiment: Antimicrobial activity against Escherichia coli ATCC […] after 18 to 24 hrs by alamar blue assay; assay type: functional; details: Escherichia coli; read-out: MIC; procedure, shortened: as §1
Staphylococcus aureus [5] = experiment: Antimicrobial activity against oxacillin- and methicillin-resistant Staphylococcus aureus isolate Sa-OXA-R2 after 18 to 24 hrs by alamar blue assay; assay type: functional; procedure, shortened: as §2
Acinetobacter baumannii = experiment: Antimicrobial activity against Acinetobacter baumannii ATCC 49139 after 18 to 24 hrs by alamar blue assay; assay type: functional; details: Acinetobacter baumannii, ATCC 49139; read-out: MIC; procedure, shortened: as §1
[6] = test system: Stenotrophomonas maltophilia; experiment: Antimicrobial activity against Stenotrophomonas maltophilia ATCC 13637 after 18 to 24 hrs by alamar blue assay; assay type: functional; details: Stenotrophomonas maltophilia, ATCC 13637; read-out: MIC; procedure, shortened: as §1
Serratia marcescens = experiment: Antimicrobial activity against Serratia marcescens ATCC 14756 after 18 to 24 hrs by alamar blue assay; assay type: functional; details: Serratia marcescens, ATCC 14756; read-out: MIC; procedure, shortened: as §1

Row | Compound | MIC [1] | MIC (Pseudomonas aeruginosa) | MIC (Staphylococcus aureus [2]) | MIC (Staphylococcus aureus [3]) | MIC (Bacillus subtilis) | MIC (Staphylococcus aureus [4]) | MIC (Escherichia coli) | MIC (Staphylococcus aureus [5]) | MIC (Acinetobacter baumannii) | MIC [6] | MIC (Serratia marcescens)
1 | Cc1c(CC(=O)N2CCC[C@H]2C(=O)O)c(=O)oc2c(C)c3occ(-c4ccc(Cl)cc4)c3cc12 | 1 µg/mL (≈ 2.08 µM) | > 256 µg/mL | 0.3 µg/mL (≈ 0.625 µM) | 0.3 µg/mL (≈ 0.625 µM) | > 64 µg/mL | 0.3 µg/mL (≈ 0.625 µM) | > 256 µg/mL | 0.6 µg/mL (≈ 1.25 µM) | > 256 µg/mL | > 256 µg/mL | > 256 µg/mL
2 | CC(C)N1C(=O)/C(=C/c2ccc([N+](=O)[O-])o2)SC1=S | 1 µg/mL (≈ 3.35 µM) | 2 µg/mL (≈ 6.7 µM) | 1 µg/mL (≈ 3.35 µM) | 2 µg/mL (≈ 6.7 µM) | < 0.03 µg/mL | 0.25 µg/mL (≈ 0.838 µM) | 16 µg/mL (≈ 53.6 µM) | 1 µg/mL (≈ 3.35 µM) | > 256 µg/mL | > 256 µg/mL | > 256 µg/mL
3 | O=C(Nc1nnc(-c2ccc(Br)cc2)o1)c1cccc(C(F)(F)F)c1 | 0.5 µg/mL (≈ 1.21 µM) | > 256 µg/mL | 1 µg/mL (≈ 2.43 µM) | 0.5 µg/mL (≈ 1.21 µM) | 0.5 µg/mL (≈ 1.21 µM) | 1 µg/mL (≈ 2.43 µM) | > 256 µg/mL | 0.125 µg/mL (≈ 0.303 µM) | > 256 µg/mL | > 256 µg/mL | > 256 µg/mL
4 | O=C(Nc1cccc(C2=Nc3ccccc3C2)c1)c1ccc([N+](=O)[O-])o1 | 0.5 µg/mL (≈ 1.44 µM) | 128 µg/mL (≈ 369 µM) | 0.25 µg/mL (≈ 0.72 µM) | 0.5 µg/mL (≈ 1.44 µM) | 0.06 µg/mL (≈ 0.173 µM) | 0.5 µg/mL (≈ 1.44 µM) | 256 µg/mL (≈ 737 µM) | 0.5 µg/mL (≈ 1.44 µM) | 12 µg/mL (≈ 34.5 µM) | 32 µg/mL (≈ 92.1 µM) | 32 µg/mL (≈ 92.1 µM)
5 | CCC1Sc2ccc(S(=O)(=O)Nc3cc(Cl)ccc3C)cc2NC1=O (stereo not given) | > 64 µg/mL | > 256 µg/mL | > 64 µg/mL | 16 µg/mL (≈ 40.3 µM) | < 0.03 µg/mL | 4 µg/mL (≈ 10.1 µM) | > 256 µg/mL | 16 µg/mL (≈ 40.3 µM) | > 256 µg/mL | > 256 µg/mL | > 256 µg/mL
6 | CCOC(=O)c1c(NC(=O)c2ccc([N+](=O)[O-])o2)sc2c1CCN(C(C)=O)C2 | 0.5 µg/mL (≈ 1.23 µM) | 128 µg/mL (≈ 314 µM) | 4 µg/mL (≈ 9.82 µM) | 1 µg/mL (≈ 2.45 µM) | 0.06 µg/mL (≈ 0.147 µM) | 1 µg/mL (≈ 2.45 µM) | 256 µg/mL (≈ 628 µM) | 1 µg/mL (≈ 2.45 µM) | 12 µg/mL (≈ 29.5 µM) | 32 µg/mL (≈ 78.5 µM) | 32 µg/mL (≈ 78.5 µM)
7 | Cn1c(/C=C/c2ccc([N+](=O)[O-])o2)nc2ccccc2c1=O | 1 µg/mL (≈ 3.36 µM) | 2 µg/mL (≈ 6.73 µM) | 2 µg/mL (≈ 6.73 µM) | 1 µg/mL (≈ 3.36 µM) | < 0.03 µg/mL | 1 µg/mL (≈ 3.36 µM) | 16 µg/mL (≈ 53.8 µM) | 0.5 µg/mL (≈ 1.68 µM) | > 256 µg/mL | > 256 µg/mL | > 256 µg/mL
8 | Cc1c(CC(=O)N2CCC(C(=O)O)(c3ccccc3)CC2)c(=O)oc2c(C)c3occ(-c4ccc(Cl)cc4)c3cc12 | 1 µg/mL (≈ 1.75 µM) | > 256 µg/mL | 2.5 µg/mL (≈ 4.39 µM) | 2.5 µg/mL (≈ 4.39 µM) | > 64 µg/mL | 2.5 µg/mL (≈ 4.39 µM) | > 256 µg/mL | 2.5 µg/mL (≈ 4.39 µM) | > 256 µg/mL | > 256 µg/mL | > 256 µg/mL
9 | Cc1c(CC(=O)O)c(=O)oc2c(C)c3occ(-c4ccc(Br)cc4)c3cc12 | 1 µg/mL (≈ 2.34 µM) | > 256 µg/mL | 2 µg/mL (≈ 4.68 µM) | 16 µg/mL (≈ 37.4 µM) | > 64 µg/mL | 2 µg/mL (≈ 4.68 µM) | > 256 µg/mL | 2 µg/mL (≈ 4.68 µM) | > 256 µg/mL | > 256 µg/mL | > 256 µg/mL
10 | CCCc1cc(O)nc(N2NC(C)=CC2NC(=O)c2ccccc2F)n1 (stereo not given) | 0.25 µg/mL (≈ 0.7 µM) | > 256 µg/mL | 0.5 µg/mL (≈ 1.4 µM) | 1 µg/mL (≈ 2.8 µM) | 0.25 µg/mL (≈ 0.7 µM) | 2 µg/mL (≈ 5.6 µM) | > 256 µg/mL | 1 µg/mL (≈ 2.8 µM) | > 256 µg/mL | > 256 µg/mL | > 256 µg/mL
11 | O=C(CCN1C(=O)c2cccc3cccc(c23)C1=O)N1CCN(C/C=C/c2ccccc2)CC1 | 4 µg/mL (≈ 8.82 µM) | > 256 µg/mL | 1 µg/mL (≈ 2.2 µM) | 4 µg/mL (≈ 8.82 µM) | 4 µg/mL (≈ 8.82 µM) | 0.5 µg/mL (≈ 1.1 µM) | > 256 µg/mL | 0.25 µg/mL (≈ 0.551 µM) | > 256 µg/mL | > 256 µg/mL | > 256 µg/mL
12 | CCOc1ccccc1N(C)S(=O)(=O)c1ccc2c(c1)NC(=O)C(C)S2 (stereo not given) | > 64 µg/mL | > 256 µg/mL | 8 µg/mL (≈ 20.4 µM) | 8 µg/mL (≈ 20.4 µM) | < 0.03 µg/mL | 4 µg/mL (≈ 10.2 µM) | > 256 µg/mL | > 64 µg/mL | > 256 µg/mL | > 256 µg/mL | > 256 µg/mL
13 | CCCc1ccc(C)c(Oc2ccc(Cl)cc2NC(=O)c2cc(Cl)cc(Br)c2O)c1 | 0.5 µg/mL (≈ 0.982 µM) | 16 µg/mL (≈ 31.4 µM) | 0.125 µg/mL (≈ 0.245 µM) | 0.06 µg/mL (≈ 0.118 µM) | < 0.03 µg/mL | 0.25 µg/mL (≈ 0.491 µM) | 8 µg/mL (≈ 15.7 µM) | 0.06 µg/mL (≈ 0.118 µM) | 16 µg/mL (≈ 31.4 µM) | 16 µg/mL (≈ 31.4 µM) | 16 µg/mL (≈ 31.4 µM)
14 | Cc1c(CC(=O)NCCCC(=O)O)c(=O)oc2c(C)c3occ(-c4ccc(Cl)cc4)c3cc12 | 1 µg/mL (≈ 2.14 µM) | > 256 µg/mL | 2.5 µg/mL (≈ 5.34 µM) | 2.5 µg/mL (≈ 5.34 µM) | > 64 µg/mL | 2.5 µg/mL (≈ 5.34 µM) | > 256 µg/mL | 2.5 µg/mL (≈ 5.34 µM) | > 256 µg/mL | > 256 µg/mL | > 256 µg/mL
15 | O=C1c2cccc3c([N+](=O)[O-])ccc(c23)C(=O)N1Cc1cccnc1 | 4 µg/mL (≈ 12 µM) | > 256 µg/mL | 2 µg/mL (≈ 6 µM) | 8 µg/mL (≈ 24 µM) | 4 µg/mL (≈ 12 µM) | 8 µg/mL (≈ 24 µM) | > 256 µg/mL | 8 µg/mL (≈ 24 µM) | > 256 µg/mL | > 256 µg/mL | > 256 µg/mL
